# Measured values reported in ChEMBL document CHEMBL2069261, “Click-based synthesis of triazolobithiazole ΔF508-CFTR correctors for cystic fibrosis” (Bioorg Med Chem, 2012).
# Active and inactive are the calls of the source. The calls are words filed in the database; no cut-off is given here.
# Columns and labels:
# [1] = biological target: Cystic fibrosis transmembrane conductance regulator (Homo sapiens, UniProt P13569, F508DEL); assay: (§1) Corrector activity at human CFTR deltaF508 mutant expressed in FRT cells stimulated forskolin and potentiator genistein with assessed as iodide influx incubated for 24 hrs; type: cell-based
# In short: (§2)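 Epithelial cells co-expressing ΔF508-CFTR and a fluorescent halide sensor were treated with compound for 24 h across a dose range. They were then stimulated with forskolin (cAMP agonist) plus genistein (potentiator), and I⁻ influx was read from the sensor. Vmax and EC50 were taken from the dose-response curves. n=4, with S.E. reported.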
# [2] = Lipophilicity, log P of the compound; type: physicochemical; settings: octanol/water
# In short: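 LogP was estimated from HPLC retention times. The capacity factor was calculated and correlated to logP values.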
# [3] = system: Cystic fibrosis transmembrane conductance regulator (Homo sapiens), P13569 [F508del]; assay: as §1; type: cell-based; in short: as §2
# Sequence of Cystic fibrosis transmembrane conductance regulator (Homo sapiens), P13569 [F508del] (P13569 as listed by the source): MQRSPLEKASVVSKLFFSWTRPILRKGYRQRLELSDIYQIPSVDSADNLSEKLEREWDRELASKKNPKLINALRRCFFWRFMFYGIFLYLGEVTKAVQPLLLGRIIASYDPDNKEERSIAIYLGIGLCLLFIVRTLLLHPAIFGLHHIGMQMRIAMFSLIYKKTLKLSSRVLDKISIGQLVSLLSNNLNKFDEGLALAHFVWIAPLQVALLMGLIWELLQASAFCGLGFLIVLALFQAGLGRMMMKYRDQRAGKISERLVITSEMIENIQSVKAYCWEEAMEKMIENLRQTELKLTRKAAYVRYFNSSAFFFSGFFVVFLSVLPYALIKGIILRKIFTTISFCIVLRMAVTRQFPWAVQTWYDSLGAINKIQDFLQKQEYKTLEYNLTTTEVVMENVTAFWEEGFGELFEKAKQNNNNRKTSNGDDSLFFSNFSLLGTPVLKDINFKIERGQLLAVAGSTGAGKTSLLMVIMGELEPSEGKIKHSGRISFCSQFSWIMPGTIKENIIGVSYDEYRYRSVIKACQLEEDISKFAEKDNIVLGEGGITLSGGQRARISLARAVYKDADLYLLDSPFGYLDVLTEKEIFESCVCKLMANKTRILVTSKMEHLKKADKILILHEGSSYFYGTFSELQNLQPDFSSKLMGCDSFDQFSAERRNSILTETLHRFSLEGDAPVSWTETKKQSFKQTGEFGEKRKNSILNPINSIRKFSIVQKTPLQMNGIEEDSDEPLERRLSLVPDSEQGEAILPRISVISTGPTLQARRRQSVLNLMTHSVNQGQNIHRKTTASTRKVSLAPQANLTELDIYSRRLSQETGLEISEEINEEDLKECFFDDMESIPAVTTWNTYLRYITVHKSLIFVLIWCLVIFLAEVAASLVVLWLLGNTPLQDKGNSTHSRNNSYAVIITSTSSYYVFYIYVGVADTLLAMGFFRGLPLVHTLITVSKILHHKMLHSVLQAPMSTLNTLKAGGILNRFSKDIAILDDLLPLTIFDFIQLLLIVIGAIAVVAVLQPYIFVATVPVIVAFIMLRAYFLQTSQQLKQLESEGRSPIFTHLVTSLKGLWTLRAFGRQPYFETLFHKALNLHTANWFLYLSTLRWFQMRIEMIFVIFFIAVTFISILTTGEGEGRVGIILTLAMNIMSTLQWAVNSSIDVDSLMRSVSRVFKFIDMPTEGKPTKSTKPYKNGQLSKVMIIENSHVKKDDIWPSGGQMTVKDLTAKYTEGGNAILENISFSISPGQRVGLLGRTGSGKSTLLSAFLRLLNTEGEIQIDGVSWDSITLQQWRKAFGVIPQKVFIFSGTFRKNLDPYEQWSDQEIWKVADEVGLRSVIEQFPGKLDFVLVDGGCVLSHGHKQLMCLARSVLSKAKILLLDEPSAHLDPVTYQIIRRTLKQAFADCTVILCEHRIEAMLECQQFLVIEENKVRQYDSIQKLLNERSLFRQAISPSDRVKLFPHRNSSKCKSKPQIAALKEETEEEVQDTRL
# Sequence of Cystic fibrosis transmembrane conductance regulator (P13569 as listed by the source): as above
Structure (SMILES),EC50 [1],logP ([2]; read-out: logP),Activity [3],logP [2]
COc1ccc(Cl)cc1Nc1nc(-c2sc(NC(=O)C(C)(C)C)nc2C)c(-n2cc(-c3ccccc3)nn2)s1,140 nM,,,
COc1ccc(Cl)cc1Nc1nc(-c2sc(NC(=O)C(C)(C)C)nc2C)c(-n2cc(C(=O)O)nn2)s1,,4.8,,
Cc1nc(NC(=O)C(C)(C)C)sc1-c1nc(N)sc1-n1cc(-c2ccccc2)nn1,1500 nM,,,

# Other lines, results leading:
EC50 [1],logP ([2]; read-out: logP),Activity [3],logP [2],Structure (SMILES)
1600 nM,4.8,,,COc1ccc(Cl)cc1Nc1nc(-c2sc(NC(=O)C(C)(C)C)nc2C)c(-n2cc(CO)nn2)s1
,,Active,5.96,COc1ccc(Cl)cc1Nc1nc(-c2sc(NC(=O)c3ccccc3)nc2C)cs1
4900 nM,,,,CNc1nc(-c2sc(NC(=O)C(C)(C)C)nc2C)c(-n2cc(-c3ccccc3)nn2)s1
4600 nM,4.8,,,COC(=O)c1cn(-c2sc(Nc3cc(Cl)ccc3OC)nc2-c2sc(NC(=O)C(C)(C)C)nc2C)nn1
